# Experimental data as given in paper PMC2939729 (Cancer cell, 2010).
# Columns and labels:
# PLK4 = biological target: T1, PLK4 (Homo sapiens, UniProt O00444); assay: Inhibitory effect on PLK4 in vitro and in vivo
# T1 sequence (O00444 1-970): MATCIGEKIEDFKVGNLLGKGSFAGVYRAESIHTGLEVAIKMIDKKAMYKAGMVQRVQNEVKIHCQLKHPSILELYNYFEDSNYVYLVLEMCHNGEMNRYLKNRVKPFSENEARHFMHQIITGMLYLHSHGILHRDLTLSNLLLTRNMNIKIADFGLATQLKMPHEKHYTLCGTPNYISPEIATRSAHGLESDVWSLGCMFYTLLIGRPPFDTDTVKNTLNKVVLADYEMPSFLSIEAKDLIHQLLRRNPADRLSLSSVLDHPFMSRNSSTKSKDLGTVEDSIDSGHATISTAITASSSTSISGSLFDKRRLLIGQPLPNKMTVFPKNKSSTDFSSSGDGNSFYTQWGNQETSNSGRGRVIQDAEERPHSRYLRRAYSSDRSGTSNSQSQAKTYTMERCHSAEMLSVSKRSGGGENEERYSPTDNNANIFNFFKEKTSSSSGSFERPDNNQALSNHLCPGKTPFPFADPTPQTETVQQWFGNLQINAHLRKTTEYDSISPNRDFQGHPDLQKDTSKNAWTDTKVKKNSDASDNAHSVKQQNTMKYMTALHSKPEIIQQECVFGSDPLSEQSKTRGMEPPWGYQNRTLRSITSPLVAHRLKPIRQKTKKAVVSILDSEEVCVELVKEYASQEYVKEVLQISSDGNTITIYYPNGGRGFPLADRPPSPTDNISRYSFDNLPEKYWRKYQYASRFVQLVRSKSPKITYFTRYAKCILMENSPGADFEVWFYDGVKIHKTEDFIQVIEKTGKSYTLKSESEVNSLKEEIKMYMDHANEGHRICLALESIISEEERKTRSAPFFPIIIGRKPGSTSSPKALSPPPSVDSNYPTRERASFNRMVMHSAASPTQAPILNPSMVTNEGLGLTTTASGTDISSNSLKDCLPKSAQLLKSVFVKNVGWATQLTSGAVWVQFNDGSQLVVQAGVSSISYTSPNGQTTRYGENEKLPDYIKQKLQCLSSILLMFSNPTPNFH
# DCAMKL2 = biological target: T2, DCAMKL2 (Homo sapiens, UniProt Q8N568); assay: in vitro ATP-site competition binding assay, panel of 402 kinases; conditions: 10 μM inhibitor
# T2 sequence (Q8N568 1-766): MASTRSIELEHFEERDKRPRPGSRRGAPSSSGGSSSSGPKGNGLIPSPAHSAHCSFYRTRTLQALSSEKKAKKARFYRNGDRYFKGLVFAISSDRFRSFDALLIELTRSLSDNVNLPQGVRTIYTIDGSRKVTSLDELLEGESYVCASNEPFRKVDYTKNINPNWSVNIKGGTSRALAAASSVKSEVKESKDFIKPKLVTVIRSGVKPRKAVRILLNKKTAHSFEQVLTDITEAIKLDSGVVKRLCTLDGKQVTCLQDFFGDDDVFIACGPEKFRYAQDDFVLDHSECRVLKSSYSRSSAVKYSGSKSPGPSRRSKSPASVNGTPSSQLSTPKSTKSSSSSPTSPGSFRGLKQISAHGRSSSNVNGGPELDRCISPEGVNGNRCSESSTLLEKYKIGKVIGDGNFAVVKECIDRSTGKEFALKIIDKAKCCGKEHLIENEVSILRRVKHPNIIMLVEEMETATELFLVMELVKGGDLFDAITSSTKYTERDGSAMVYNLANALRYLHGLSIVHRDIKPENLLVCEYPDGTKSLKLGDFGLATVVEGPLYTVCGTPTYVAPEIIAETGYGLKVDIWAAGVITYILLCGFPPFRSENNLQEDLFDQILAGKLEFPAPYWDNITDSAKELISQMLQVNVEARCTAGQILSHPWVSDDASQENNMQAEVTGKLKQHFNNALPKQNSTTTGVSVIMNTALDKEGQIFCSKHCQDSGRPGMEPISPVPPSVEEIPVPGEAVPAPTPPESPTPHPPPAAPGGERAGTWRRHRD
# [1] = mouse, in vivo, ip, 50 mg/kg
# DCAMKL1 = biological target: T3, DCAMKL1 (Homo sapiens, UniProt O15075); assay: in vitro ATP-site competition binding assay, panel of 402 kinases; conditions: 10 μM inhibitor
# T3 sequence (O15075 1-740): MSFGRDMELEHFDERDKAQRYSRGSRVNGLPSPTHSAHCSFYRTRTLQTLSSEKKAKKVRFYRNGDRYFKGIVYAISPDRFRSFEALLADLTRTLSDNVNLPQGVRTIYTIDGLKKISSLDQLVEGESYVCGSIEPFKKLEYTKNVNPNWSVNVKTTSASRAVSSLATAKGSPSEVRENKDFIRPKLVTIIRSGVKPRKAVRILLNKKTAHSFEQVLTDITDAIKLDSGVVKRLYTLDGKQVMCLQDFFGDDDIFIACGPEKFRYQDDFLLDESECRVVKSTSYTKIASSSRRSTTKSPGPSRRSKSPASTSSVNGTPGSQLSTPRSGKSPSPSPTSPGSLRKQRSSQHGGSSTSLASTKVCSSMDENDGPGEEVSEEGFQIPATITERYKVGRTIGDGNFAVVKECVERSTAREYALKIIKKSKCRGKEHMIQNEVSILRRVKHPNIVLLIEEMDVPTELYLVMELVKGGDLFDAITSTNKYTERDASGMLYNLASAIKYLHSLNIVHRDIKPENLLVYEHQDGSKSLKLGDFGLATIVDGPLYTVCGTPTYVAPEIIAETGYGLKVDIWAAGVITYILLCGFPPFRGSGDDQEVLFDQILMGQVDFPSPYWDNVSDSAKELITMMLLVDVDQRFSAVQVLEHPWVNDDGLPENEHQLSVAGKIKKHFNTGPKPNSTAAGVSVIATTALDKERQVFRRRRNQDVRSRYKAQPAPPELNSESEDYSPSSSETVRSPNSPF
# ERK1/2 = assay: EGF-induced ERK1/2 activation in HeLa cells; format: cell-based, human; conditions: 1 μM compound for one hour, EGF 17 min
# p21 expression = p21 expression in MEF cells, western blot; format: cell-based; conditions: 5 μM, 16 hours
# How it was run: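 Pml+/+ and Pml−/− MEFs were treated with or without test compound (5 μM) for 16 hr. Lysates were western-blotted with anti-p21 antibody. p21 was quantified by densitometry, normalised to GAPDH, and expressed relative to untreated Pml+/+ cells (set to 1). n = 5; Student's t test.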
smiles,measurement,setting,value
CCOc1cc(N2CCC(O)CC2)ccc1Nc1ncc2c(n1)N(C)c1ccccc1C(=O)N2C [XMD8-92],inhibitory effect on PLK4,PLK4,no significant inhibitory effect
same,displacement by XMD8-92,DCAMKL2,greater than 90%
same,tolerability,[1],well tolerated
same,displacement by XMD8-92,DCAMKL1,greater than 90%
same,Growth factor-induced activation of cellular ERK1/2,ERK1/2,but not the structurally similar ERK1/2
same,p21 expression,p21 expression; Pml+/+ MEF cells,significantly induced
same,induction of p21 in PML null cells,p21 expression; Pml-/- MEF cells,substantially reduced
